Activity calls are given as the source filed them. The rule behind the calls is not given here.
Experiments:
[1] = target: T1, Protein deacetylase HDAC6 (Homo sapiens, UniProt Q9UBN7); assay: Inhibition of N-terminal GST tagged human recombinant HDAC6 (1 to 1215 residues) expressed in Sf9 insect cells using Z-Lys(Ac)-AMC as fluorogenic substrate preincubated for 60 mins followed by substrate addition and measured after 90 mins by microplate reader analysis
T1 sequence (Q9UBN7 whole entry): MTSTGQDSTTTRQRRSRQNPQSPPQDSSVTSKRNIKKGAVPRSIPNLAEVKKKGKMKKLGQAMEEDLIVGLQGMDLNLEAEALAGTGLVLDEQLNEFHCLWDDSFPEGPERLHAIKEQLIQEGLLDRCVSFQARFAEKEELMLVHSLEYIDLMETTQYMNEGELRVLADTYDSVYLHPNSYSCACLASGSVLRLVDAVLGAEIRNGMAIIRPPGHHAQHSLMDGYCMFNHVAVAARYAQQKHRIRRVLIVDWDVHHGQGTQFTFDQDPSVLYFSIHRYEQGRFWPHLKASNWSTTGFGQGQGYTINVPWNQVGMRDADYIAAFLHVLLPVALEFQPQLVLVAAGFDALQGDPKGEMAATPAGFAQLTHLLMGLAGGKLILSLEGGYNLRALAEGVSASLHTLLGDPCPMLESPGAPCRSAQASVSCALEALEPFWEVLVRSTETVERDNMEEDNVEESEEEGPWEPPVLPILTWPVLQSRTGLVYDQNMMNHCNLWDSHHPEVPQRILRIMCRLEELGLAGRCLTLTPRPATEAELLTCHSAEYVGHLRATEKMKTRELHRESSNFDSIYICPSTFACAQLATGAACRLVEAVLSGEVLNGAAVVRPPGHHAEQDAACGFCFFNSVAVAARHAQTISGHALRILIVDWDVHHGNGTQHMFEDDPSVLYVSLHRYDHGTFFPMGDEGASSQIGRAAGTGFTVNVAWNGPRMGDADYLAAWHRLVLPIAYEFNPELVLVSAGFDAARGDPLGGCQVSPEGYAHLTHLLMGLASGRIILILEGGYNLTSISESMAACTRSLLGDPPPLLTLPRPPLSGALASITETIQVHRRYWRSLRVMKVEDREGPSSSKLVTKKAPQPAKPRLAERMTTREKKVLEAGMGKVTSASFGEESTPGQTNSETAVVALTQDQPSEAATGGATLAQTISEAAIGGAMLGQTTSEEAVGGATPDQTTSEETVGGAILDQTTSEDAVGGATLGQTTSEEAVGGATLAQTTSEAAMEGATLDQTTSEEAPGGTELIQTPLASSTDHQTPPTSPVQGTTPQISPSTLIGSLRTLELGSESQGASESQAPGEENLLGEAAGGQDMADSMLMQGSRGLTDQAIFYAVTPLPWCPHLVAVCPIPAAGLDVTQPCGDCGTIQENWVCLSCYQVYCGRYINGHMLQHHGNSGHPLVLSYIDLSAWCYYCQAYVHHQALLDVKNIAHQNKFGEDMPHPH

[2] = test system: T2, Histone deacetylase 6 (Danio rerio), F8W4B7 [Y745F]; assay: Irreversible inhibition of Danio rerio HDAC6 Y745F mutant catalytic domain 2 assessed as enzyme catalysed ring opening by measuring reduction in 2-(benzylamino)-N'-(2,2,2-trifluoroacetyl)pyrimidine-5-carbohydrazide formation at 100 uM incubated overnight by LC-MS analysis
T2 sequence (whole entry): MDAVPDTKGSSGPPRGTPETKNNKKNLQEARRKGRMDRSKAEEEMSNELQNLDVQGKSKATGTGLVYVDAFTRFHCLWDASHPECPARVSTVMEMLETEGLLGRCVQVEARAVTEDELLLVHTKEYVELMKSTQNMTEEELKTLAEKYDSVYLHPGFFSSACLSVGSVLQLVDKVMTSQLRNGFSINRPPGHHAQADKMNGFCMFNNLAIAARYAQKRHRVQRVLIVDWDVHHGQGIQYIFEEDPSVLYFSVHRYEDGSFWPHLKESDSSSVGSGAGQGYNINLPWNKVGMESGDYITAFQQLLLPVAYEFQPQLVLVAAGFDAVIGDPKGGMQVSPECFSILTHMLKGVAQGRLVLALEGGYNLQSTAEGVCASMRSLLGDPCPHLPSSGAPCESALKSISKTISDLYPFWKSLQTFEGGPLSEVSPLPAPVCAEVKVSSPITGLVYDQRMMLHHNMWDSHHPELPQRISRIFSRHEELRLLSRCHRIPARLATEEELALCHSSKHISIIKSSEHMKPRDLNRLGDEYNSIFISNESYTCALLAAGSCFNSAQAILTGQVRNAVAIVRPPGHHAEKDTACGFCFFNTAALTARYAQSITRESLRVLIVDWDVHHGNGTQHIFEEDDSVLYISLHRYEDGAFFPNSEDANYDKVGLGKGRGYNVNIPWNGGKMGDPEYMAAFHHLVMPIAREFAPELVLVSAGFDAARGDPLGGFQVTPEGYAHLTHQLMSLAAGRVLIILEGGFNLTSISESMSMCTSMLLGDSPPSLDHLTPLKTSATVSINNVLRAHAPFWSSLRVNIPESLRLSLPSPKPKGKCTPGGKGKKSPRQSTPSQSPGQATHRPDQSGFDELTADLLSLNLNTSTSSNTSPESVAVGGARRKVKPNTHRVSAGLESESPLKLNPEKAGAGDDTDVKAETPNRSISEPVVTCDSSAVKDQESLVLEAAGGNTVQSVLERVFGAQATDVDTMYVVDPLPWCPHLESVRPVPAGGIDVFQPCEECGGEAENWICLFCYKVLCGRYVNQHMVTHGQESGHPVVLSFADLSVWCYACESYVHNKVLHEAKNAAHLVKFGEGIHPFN
In short: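 Zebrafish HDAC6 CD2 mutants were made by site-directed mutagenesis and expressed in BL21(DE3). Enzyme at 50 μM was incubated overnight with 100 μM inhibitor in 50 mM HEPES pH 7.5, 100 mM KCl, 1 mM TCEP, 5% glycerol; an enzyme-free control was included. Protein was methanol-precipitated and filtered, and products were analysed by C18 UPLC-MS with a 2-min gradient.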

[3] = target: T1, Protein deacetylase HDAC6; assay: Inhibition of N-terminal GST tagged human recombinant HDAC6 (1 to 1215 residues) expressed in Sf9 insect cells using Z-Lys(Ac)-AMC as fluorogenic substrate preincubated for 2 hrs followed by substrate addition and measured after 90 mins by microplate reader analysis

For `FC(F)(F)c1nnc(-c2cnc(NCc3ccccc3)nc2)o1`, the IC50 [1] was 531 nM, the inhibition [2] was “inactive” and the IC50 [3] was 601 nM.
For `FC(F)c1nnc(-c2cnc(NCc3ccccc3)nc2)o1`, the IC50 [1] was 193 nM, the inhibition [2] was “inactive” and the IC50 [3] was 129 nM.

Reference: ChEMBL document CHEMBL5365542, “Difluoromethyl-1,3,4-oxadiazoles Are Selective, Mechanism-Based, and Essentially Irreversible Inhibitors of Histone Deacetylase 6” (J Med Chem, 2023)
